Measurements taken from ChEMBL document CHEMBL1165965, “Synthesis and structure-activity relationships of 1,2,3,4-tetrahydropyrido[2,3-b]pyrazines as potent and selective inhibitors of the anaplastic lymphoma kinase” (Bioorg Med Chem, 2010).

Experiments:
[1] = system: Mast/stem cell growth factor receptor Kit (Homo sapiens), P10721 [V559D]; assay: Inhibition of KIT V559D mutant at 1 uM
How it was run: (§1)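 Single-concentration screen on the Ambit KINOMEscan platform, run against a panel of 250–400 kinases. Per-kinase inhibition was also summarized as S(90), the fraction of kinases inhibited by more than 90%.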

[2] = biological target: LIM domain kinase 2 (Homo sapiens) (UniProt P53671); assay: Inhibition of LIMK2 at 1 uM; how it was run: as §1
[3] = biological target: T1, Serine/threonine-protein kinase MAK (Homo sapiens) (UniProt P20794); assay: Inhibition of MAK at 1 uM
T1 sequence (whole entry): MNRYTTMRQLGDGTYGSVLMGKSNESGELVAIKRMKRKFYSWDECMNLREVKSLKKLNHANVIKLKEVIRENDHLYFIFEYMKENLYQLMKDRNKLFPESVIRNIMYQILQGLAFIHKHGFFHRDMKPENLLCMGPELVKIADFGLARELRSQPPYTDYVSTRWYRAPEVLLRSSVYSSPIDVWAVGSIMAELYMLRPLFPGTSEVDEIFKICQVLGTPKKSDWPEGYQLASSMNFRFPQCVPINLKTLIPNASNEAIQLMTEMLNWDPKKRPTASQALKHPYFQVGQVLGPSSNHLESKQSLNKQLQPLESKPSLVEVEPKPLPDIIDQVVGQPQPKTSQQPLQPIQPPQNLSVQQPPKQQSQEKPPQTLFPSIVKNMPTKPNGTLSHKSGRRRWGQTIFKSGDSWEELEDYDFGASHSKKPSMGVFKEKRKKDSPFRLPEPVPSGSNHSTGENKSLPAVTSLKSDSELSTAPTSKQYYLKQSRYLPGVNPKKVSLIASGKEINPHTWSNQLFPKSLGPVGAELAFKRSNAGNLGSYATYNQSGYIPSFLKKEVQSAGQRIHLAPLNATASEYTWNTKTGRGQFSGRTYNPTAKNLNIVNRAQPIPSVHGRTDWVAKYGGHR

[4] = system: Hepatocyte growth factor receptor (Homo sapiens), P08581 [Y1235D]; assay: Inhibition of MET Y1235D mutant at 1 uM
[5] = biological target: Mitogen-activated protein kinase kinase kinase 9 (Homo sapiens) (UniProt P80192); assay: Inhibition of MLK1 at 1 uM
[6] = biological target: Mitogen-activated protein kinase kinase kinase 11 (Homo sapiens) (UniProt Q16584); assay: Inhibition of MLK3 at 1 uM
How it was run: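 Kinase-panel screen using KINOMEscan technology, with 250–400 kinases per panel. Each compound was tested at a single concentration, and inhibition of each kinase was recorded. Selectivity was summarised as S(90), the fraction of kinases inhibited by more than 90%.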

[7] = biological target: Phosphatidylinositol 4,5-bisphosphate 3-kinase catalytic subunit gamma isoform (Homo sapiens) (UniProt P48736); assay: Inhibition of PIK3CG at 1 uM
[8] = biological target: Serine/threonine-protein kinase pim-3 (Homo sapiens) (UniProt Q86V86); assay: Inhibition of PIM3 at 1 uM
[9] = biological target: Serine/threonine-protein kinase N1 (Homo sapiens) (UniProt Q16512); assay: Inhibition of PKN1 at 1 uM
[10] = biological target: Protein kinase C theta type (Homo sapiens) (UniProt Q04759); assay: Inhibition of PRKCQ at 1 uM
[11] = biological target: Tyrosine-protein kinase SYK (Homo sapiens) (UniProt P43405); assay: Inhibition of SYK at 1 uM
[12] = biological target: Dual specificity testis-specific protein kinase 1 (Homo sapiens) (UniProt Q15569); assay: Inhibition of TESK1 at 1 uM
[13] = system: Tyrosine-protein kinase ABL1 (Homo sapiens), P00519 [F317I]; assay: Inhibition of ABL1 F317I mutant at 1 uM
[14] = biological target: Activin receptor type-2A (Homo sapiens) (UniProt P27037); assay: Inhibition of ACVR2A at 1 uM
How it was run: (§2)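 Ambit KINOMEscan screen at a single concentration across a 250–400 kinase panel, recorded as percent inhibition. Selectivity was expressed as S(90), the fraction of kinases inhibited >90%.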

[15] = biological target: Atypical kinase COQ8A, mitochondrial (Homo sapiens) (UniProt Q8NI60); assay: Inhibition of ADCK3 at 1 uM; how it was run: as §2
[16] = biological target: Calcium/calmodulin-dependent protein kinase type II subunit gamma (Homo sapiens) (UniProt Q13555); assay: Inhibition of CAMK2G at 1 uM; how it was run: as §2
[17] = biological target: T2, Calcium/calmodulin-dependent protein kinase type IV (Homo sapiens) (UniProt Q16566); assay: Inhibition of CAMK4 at 1 uM
T2 sequence (whole entry): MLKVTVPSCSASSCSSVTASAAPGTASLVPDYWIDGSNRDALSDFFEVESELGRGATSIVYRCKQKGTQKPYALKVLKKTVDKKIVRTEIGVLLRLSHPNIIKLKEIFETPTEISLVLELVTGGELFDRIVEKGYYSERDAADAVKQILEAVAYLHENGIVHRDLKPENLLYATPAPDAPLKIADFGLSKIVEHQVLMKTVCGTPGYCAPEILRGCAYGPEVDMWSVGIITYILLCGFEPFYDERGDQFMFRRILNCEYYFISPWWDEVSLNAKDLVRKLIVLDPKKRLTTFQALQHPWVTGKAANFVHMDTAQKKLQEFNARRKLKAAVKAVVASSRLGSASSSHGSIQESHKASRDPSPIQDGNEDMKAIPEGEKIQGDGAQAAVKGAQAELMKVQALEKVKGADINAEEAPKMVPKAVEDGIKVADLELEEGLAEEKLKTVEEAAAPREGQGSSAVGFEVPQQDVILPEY

[18] = biological target: Mitogen-activated protein kinase 4 (Homo sapiens) (UniProt P31152); assay: Inhibition of ERK4 at 1 uM
[19] = biological target: Tyrosine-protein kinase Fyn (Homo sapiens) (UniProt P06241); assay: Inhibition of FYN at 1 uM; how it was run: as §1
[20] = biological target: Homeodomain-interacting protein kinase 2 (Homo sapiens) (UniProt Q9H2X6); assay: Inhibition of HIPK2 at 1 uM

Measured: inhibition

Mast/stem cell growth factor receptor Kit (Homo sapiens), P10721 [V559D], sequence (P10721 whole entry V559D): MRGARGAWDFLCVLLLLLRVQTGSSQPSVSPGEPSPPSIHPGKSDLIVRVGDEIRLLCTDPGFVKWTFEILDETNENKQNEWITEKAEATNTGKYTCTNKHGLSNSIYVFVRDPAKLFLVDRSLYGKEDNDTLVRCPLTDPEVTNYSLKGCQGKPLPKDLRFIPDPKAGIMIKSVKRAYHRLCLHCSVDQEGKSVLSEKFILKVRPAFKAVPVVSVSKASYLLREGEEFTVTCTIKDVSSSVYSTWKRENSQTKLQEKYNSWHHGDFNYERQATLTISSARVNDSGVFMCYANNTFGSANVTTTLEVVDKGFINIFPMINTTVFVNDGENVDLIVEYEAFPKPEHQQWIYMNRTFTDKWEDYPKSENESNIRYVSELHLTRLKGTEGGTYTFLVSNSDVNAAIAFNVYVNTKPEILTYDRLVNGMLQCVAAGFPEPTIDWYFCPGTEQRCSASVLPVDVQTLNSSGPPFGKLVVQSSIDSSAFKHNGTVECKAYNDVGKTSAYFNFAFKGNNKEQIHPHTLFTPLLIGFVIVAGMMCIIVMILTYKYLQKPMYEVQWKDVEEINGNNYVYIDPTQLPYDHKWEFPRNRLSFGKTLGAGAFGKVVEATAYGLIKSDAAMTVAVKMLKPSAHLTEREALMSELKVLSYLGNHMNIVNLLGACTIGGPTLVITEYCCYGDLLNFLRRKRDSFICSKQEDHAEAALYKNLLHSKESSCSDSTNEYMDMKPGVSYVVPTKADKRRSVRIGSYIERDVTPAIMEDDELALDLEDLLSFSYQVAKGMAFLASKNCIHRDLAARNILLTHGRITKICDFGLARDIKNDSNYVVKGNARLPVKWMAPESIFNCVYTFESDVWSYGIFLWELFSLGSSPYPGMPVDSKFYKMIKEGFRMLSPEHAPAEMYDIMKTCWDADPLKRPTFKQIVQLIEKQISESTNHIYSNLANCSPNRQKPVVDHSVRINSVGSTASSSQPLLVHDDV
Homeodomain-interacting protein kinase 2 (Homo sapiens), sequence (Q9H2X6 whole entry, looked up): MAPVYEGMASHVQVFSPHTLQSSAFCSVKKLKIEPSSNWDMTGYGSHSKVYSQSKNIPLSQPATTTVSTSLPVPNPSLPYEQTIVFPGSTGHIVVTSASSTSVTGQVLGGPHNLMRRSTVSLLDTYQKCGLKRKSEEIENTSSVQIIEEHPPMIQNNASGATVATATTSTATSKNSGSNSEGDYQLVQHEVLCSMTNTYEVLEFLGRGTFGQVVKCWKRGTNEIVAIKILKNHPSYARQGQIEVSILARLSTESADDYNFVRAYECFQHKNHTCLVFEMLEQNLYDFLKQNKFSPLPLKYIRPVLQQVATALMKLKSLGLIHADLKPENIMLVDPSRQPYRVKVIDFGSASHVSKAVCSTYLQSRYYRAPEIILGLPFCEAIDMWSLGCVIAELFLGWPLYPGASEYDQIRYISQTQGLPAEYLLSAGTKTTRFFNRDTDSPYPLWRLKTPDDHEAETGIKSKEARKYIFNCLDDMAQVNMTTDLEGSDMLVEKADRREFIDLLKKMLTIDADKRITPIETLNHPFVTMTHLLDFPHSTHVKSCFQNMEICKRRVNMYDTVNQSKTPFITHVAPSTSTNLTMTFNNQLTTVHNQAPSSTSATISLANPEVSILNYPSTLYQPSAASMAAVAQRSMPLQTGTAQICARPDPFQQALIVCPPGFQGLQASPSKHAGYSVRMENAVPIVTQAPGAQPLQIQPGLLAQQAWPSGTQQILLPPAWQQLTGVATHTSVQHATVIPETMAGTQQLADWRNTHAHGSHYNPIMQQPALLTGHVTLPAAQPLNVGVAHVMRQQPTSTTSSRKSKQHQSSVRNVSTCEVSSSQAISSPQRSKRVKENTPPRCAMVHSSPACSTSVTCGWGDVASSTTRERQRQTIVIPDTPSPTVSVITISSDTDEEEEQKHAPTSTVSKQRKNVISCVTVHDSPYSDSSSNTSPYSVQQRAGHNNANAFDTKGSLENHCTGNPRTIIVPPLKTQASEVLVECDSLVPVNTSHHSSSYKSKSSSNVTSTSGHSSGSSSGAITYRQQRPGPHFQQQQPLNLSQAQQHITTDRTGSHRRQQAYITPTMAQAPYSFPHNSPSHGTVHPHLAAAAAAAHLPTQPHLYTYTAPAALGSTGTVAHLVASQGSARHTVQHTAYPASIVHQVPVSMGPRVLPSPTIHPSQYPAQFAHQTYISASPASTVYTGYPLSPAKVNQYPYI
Tyrosine-protein kinase ABL1 (Homo sapiens), P00519 [F317I], sequence (P00519 whole entry F317I): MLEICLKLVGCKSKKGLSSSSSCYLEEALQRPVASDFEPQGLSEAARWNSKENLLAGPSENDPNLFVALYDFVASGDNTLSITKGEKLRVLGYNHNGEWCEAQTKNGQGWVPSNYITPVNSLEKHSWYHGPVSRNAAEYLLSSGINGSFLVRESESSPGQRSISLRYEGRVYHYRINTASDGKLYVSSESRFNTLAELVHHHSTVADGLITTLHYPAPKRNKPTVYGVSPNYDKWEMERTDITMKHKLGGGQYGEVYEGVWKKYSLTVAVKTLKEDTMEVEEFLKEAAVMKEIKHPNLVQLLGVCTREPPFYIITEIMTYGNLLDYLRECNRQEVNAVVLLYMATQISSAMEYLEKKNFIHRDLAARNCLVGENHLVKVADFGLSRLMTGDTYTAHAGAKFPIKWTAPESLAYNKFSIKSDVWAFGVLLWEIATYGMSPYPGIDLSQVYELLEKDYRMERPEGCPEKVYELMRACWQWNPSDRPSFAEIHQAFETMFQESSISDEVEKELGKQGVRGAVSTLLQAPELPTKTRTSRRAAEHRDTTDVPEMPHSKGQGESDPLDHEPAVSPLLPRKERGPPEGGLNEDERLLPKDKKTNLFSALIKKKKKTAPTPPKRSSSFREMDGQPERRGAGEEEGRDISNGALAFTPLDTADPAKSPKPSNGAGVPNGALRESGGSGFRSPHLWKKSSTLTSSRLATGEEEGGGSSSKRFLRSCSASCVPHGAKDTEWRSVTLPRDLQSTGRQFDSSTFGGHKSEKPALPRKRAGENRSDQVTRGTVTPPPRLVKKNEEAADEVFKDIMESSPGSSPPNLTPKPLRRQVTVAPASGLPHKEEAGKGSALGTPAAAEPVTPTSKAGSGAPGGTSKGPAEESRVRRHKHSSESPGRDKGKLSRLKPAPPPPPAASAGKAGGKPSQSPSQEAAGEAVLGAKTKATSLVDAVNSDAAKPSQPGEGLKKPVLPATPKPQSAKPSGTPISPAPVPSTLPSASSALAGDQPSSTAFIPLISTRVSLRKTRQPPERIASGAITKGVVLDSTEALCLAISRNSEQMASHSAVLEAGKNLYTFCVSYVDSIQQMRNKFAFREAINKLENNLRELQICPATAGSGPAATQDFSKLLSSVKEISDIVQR
Calcium/calmodulin-dependent protein kinase type II subunit gamma (Homo sapiens), sequence (Q13555 whole entry): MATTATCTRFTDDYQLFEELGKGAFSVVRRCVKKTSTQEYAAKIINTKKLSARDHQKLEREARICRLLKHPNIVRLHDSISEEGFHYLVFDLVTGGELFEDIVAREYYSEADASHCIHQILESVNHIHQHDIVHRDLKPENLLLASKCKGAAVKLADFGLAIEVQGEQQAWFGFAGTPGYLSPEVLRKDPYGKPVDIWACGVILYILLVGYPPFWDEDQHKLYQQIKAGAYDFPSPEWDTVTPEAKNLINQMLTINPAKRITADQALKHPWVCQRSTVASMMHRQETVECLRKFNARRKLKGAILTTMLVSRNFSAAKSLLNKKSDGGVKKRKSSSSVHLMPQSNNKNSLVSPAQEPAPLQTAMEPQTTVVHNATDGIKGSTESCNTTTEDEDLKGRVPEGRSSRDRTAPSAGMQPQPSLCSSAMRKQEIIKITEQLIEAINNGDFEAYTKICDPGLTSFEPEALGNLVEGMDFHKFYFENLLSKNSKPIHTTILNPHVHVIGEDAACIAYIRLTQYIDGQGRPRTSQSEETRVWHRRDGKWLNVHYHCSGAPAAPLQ
Serine/threonine-protein kinase N1 (Homo sapiens), sequence (Q16512 2-942 limits assumed): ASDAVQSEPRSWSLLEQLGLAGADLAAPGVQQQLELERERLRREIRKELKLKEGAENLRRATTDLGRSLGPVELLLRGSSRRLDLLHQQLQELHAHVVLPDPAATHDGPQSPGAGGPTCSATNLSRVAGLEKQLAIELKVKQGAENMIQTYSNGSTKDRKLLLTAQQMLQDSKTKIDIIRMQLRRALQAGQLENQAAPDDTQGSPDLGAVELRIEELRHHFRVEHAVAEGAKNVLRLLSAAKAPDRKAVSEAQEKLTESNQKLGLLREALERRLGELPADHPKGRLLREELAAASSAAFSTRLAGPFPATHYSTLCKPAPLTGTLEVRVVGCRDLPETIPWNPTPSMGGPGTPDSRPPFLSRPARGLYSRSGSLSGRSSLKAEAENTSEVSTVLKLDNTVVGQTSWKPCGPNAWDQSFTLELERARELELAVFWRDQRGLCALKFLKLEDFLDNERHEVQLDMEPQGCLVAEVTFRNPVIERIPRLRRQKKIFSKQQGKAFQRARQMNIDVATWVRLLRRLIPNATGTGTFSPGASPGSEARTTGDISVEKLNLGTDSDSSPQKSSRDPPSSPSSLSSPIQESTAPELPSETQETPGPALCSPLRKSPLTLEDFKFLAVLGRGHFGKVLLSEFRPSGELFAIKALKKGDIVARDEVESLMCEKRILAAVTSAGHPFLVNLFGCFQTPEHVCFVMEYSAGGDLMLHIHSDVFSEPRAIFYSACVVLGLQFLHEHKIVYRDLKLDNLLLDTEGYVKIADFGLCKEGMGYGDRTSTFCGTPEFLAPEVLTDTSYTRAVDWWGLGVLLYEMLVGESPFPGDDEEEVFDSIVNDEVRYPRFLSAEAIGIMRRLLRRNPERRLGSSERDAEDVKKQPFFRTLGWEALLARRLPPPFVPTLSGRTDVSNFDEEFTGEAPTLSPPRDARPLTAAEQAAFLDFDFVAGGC

CN1CCN(c2ccc(-c3cnc4c(c3)N(Cc3cc(F)ccc3F)CCN4)cn2)CC1
< 50%: [1] | [2] | [3] | [4] | [5] | [6] | [7] | [8] | [9] | [10] | [11] | [12] | [13] | [14] | [15] | [16] | [17] | [18] | [19] | [20]

CC(=O)N1CCN(c2cc(-c3cnc4c(c3)N(Cc3cc(Cl)ccc3C(F)(F)F)CCN4)ccn2)CC1
67%: [4]
< 50%: [1] | [2] | [3] | [5] | [6] | [7] | [8] | [9] | [10] | [11] | [12] | [13] | [14] | [15] | [16] | [17] | [18] | [19] | [20]

CN1CCN(c2ccc(-c3cnc4c(c3)N(Cc3c(F)ccc(F)c3Cl)CCN4)cn2)CC1
71%: [4]
69%: [1]
< 50%: [2] | [3] | [5] | [6] | [7] | [8] | [9] | [10] | [11] | [12] | [14] | [15] | [16] | [17] | [18] | [19] | [20]
74%: [13]

FC(F)(F)c1ccc(Cl)cc1CN1CCNc2ncc(-c3ccnc(N4CCNCC4)c3)cc21
75%: [4]
< 50%: [2] | [3] | [5] | [6] | [7] | [8] | [10] | [11] | [12] | [13] | [14] | [15] | [16] | [17] | [18] | [19] | [20]
97%: [1]
82%: [9]

CN1CCN(c2ccc(-c3cnc4c(c3)N(Cc3cc(Cl)ccc3Cl)CCN4)cn2)CC1
< 50%: [2] | [3] | [4] | [5] | [6] | [7] | [8] | [9] | [10] | [11] | [12] | [13] | [14] | [15] | [16] | [17] | [18] | [19] | [20]
82%: [1]

O=C(c1ccc(-c2cnc3c(c2)N(Cc2cc(Cl)ccc2C(F)(F)F)CCN3)cc1)N1CCC(N2CCCC2)CC1
88.5%: [12]
91.9%: [1]
< 50%: [2] | [6] | [8] | [11] | [14] | [15] | [16] | [19]

O=C(O)c1ccc(-c2cnc3c(c2)N(Cc2cc(Cl)ccc2C(F)(F)F)CCN3)cc1
< 50%: [1] | [2] | [5] | [6] | [11] | [12] | [13] | [14] | [15] | [16] | [19]
79.2%: [8]

CN1CCN(c2ccc(-c3cnc4c(c3)N(Cc3cc(Cl)ccc3C(F)(F)F)CCN4)cn2)CC1
< 50%: [1] | [2] | [3] | [4] | [5] | [6] | [7] | [8] | [9] | [10] | [11] | [12] | [13] | [14] | [15] | [16] | [17] | [18] | [19] | [20]

O=C(c1ccc(-c2cnc3c(c2)N(Cc2cc(Cl)ccc2C(F)(F)F)CCN3)cc1)N1CCCCC1
< 50%: [1] | [2] | [5] | [6] | [8] | [11] | [12] | [14] | [15] | [16] | [19]

COC1CCN(C(=O)c2ccc(-c3cnc4c(c3)N(Cc3cc(Cl)ccc3C(F)(F)F)CCN4)cc2)CC1
< 50%: [1] | [2] | [5] | [6] | [8] | [11] | [12] | [14] | [15] | [16] | [19]
